Results reported in ChEMBL document CHEMBL4825700, “A comprehensive assessment of a new series of 5',6'-difluorobenzotriazole-acrylonitrile derivatives as microtubule targeting agents (MTAs)” (Eur J Med Chem, 2021).
Active and inactive are the calls of the source.

Tests used:
[1] = system: CCRF-CEM; experiment: Antiproliferative activity against human CCRF-CEM cells assessed as inhibition of cell proliferation measured after 96 hrs by MTT assay; assay type: functional, cell-based
[2] = system: U-251; experiment: Antiproliferative activity against human U-251 cells assessed as lethality measured after 24 to 48 hrs by XTT assay; assay type: functional; conditions: time 24-48 hrs
Procedure, shortened: (§1)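 NCI60 screen run by the NCI Developmental Therapeutics Program. A single 10 µM dose was first tested across the full 60-cell-line panel. Compounds meeting the inhibition selection criteria were then retested at five 10-fold dilutions from 100 µM to 0.01 µM. GI50, TGI and LC50 were reported as molar concentrations for each tumour-type group.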

[3] = system: HeLa; experiment: Induction of incomplete cytokinesis with increased cell dimension in human HeLa cells at 0.3 uM measured after 48 hrs by fluorescence microscopy; assay type: functional, cell-based
[4] = Antiproliferative against human ovarian cancer cells assessed as reduction in cell growth incubated for 24 to 48 hrs by XTT assay; assay type: functional, Panel ovarian (Carcinoma cell lines); conditions: Ovarian carcinoma cell, time 24-48 hrs
Procedure, shortened: (§2)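 NCI60 panel screen by the NCI Developmental Therapeutics Program: single dose of 10 µM first; compounds meeting inhibition criteria retested at five 10-fold dilutions, 100 µM to 0.01 µM; GI50, TGI and LC50 derived.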

[5] = Antiproliferative against human renal cancer cells assessed as reduction in cell growth incubated for 24 to 48 hrs by XTT assay; assay type: functional; conditions: Panel renal (Carcinoma cell lines), time 24-48 hrs; procedure, shortened: as §2
[6] = Antiproliferative activity against human leukemia cells assessed as reduction in cell viability measured after 24 to 48 hrs by XTT assay; assay type: functional; conditions: Panel leukemia (Carcinoma cell lines), time 24-48 hrs; for CC50: read-out: LC50 (the source's name)
[7] = target: T1, Tubulin (Homo sapiens) (UniProt P68371+Q9H4B7+P0DPH7+P68366+Q13509+Q71U36+P04350+Q3ZCM7+P07437+P68363+Q9BQE3+Q6PEY2+Q13885+Q9BVA1+Q9BUF5); experiment: Disruption of microtubules in human HeLa cells assessed as beta-tubulin disassembly at 50 to 500 nM incubated for 24 hrs by high-content confocal microscopy; assay type: cell-based; conditions: dose 50-500 nM
Procedure, shortened: (§3)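 HeLa treated 24 h at 10, 25, 50, 100 and 500 nM, stained for β-tubulin and nuclei (DAPI), imaged by high-content confocal microscopy; tubulin disassembly and cell dimension compared with controls.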

[8] = system: HT1197; experiment: Antiproliferative activity against human HT1197 cells assessed as reduction in cell growth at 4 to 16 uM incubated for 72 hrs in presence of extrusion-pump inhibitor, SS26 by CellTox based fluorescence analysis; assay type: functional; conditions: dose 4-16 µM
Procedure, shortened: (§4)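 A498, A-704, A549 and HT1197 cells (DMEM high glucose, 10% FBS, 37 °C, 5% CO2) plated 500/well with SiR-DNA 0.5 µM and CellTox Green 0.8x, treated next day at 1, 2, 4, 8, 16 µM alone or with EPI SS26 at fixed 1 µM, 0.3% DMSO. Nuclei and dead cells imaged at 0, 24, 48, 72 h; percentage growth calculated; three technical replicates.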

[9] = system: Panel CNS (Carcinoma cell lines); experiment: Antiproliferative activity against human CNS cancer cells assessed as reduction in cell viability measured after 24 to 48 hrs by XTT assay; assay type: functional; conditions: time 24-48 hrs; for CC50: read-out: LC50 (the source's name)
[10] = system: HeLa; experiment: Induction of cell cycle arrest in human HeLa cells assessed as accumulation of cells at G0/G1 phase at 10 uM incubated for 48 hrs by 7-AAD staining based flow cytometry analysis (reference value: 65%); assay type: functional
Procedure, shortened: (§5)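 HeLa seeded at 50% confluence, treated after 24 h with 5 or 10 µM for 24 or 48 h. Adherent plus floating cells fixed in ice-cold 70% ethanol overnight at -20 °C, stained with 7-AAD 20 min at room temperature; 20000 events per sample by flow cytometry; phase percentages compared with control.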

[11] = system: HeLa; experiment: Induction of cell cycle arrest in human HeLa cells assessed as accumulation of cells at G2/M phase at 10 uM incubated for 24 hrs by 7-AAD staining based flow cytometry analysis (reference value: 30%); assay type: functional; procedure, shortened: as §5
[12] = species on record: Sus scrofa; experiment: Displacement of colchicine from pig tubulin assessed as reduction in colchicine effectiveness on tubulin assembly measured every 20 secs for 30 mins by fluorescence based analysis
[13] = target: T1, Tubulin (Homo sapiens); experiment: Disruption of microtubules in human HeLa cells assessed as increase in cytoplasmic dimensions at 50 nM incubated for 24 hrs by high-content confocal microscopy relative to control; assay type: cell-based; procedure, shortened: as §3
[14] = Antiproliferative activity against human colon cancer cells assessed as reduction in cell viability measured after 24 to 48 hrs by XTT assay; assay type: functional, Panel colon (Carcinoma cell lines); conditions: Colon carcinoma cell, time 24-48 hrs
[15] = system: HeLa; experiment: Antiproliferative activity against human HeLa cells assessed as reduction in cell viability measured after 48 hrs by XTT assay; assay type: functional, cell-based
Procedure, shortened: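 HeLa (DMEM, 10% FBS, 37 °C, 5% CO2) seeded 1500 cells/well, treated 24 h later at 0.1–5 µM for 24 and 48 h; DMSO vehicle as control. XTT reagent 4 h at 37 °C, absorbance at 490 nm; IC50 calculated from viability; more than three independent experiments, each in triplicate.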

[16] = system: HeLa; experiment: Induction of cell cycle arrest in human HeLa cells assessed as accumulation of cells at S phase at 10 uM incubated for 24 hrs by 7-AAD staining based flow cytometry analysis (reference value: 5%); assay type: functional; procedure, shortened: as §5
[17] = system: HeLa; experiment: Induction of cell cycle arrest in human HeLa cells assessed as accumulation of cells at G2/M phase at 5 uM incubated for 24 hrs by 7-AAD staining based flow cytometry analysis (reference value: 30%); assay type: functional; procedure, shortened: as §5
[18] = system: HeLa; experiment: Induction of cell cycle arrest in human HeLa cells assessed as accumulation of cells at S phase at 5 uM incubated for 48 hrs by 7-AAD staining based flow cytometry analysis (reference value: 5%); assay type: functional; procedure, shortened: as §5
[19] = system: Panel CNS (Carcinoma cell lines); experiment: Antiproliferative activity against human CNS cancer cells assessed as lethality measured after 24 to 48 hrs by XTT assay; assay type: functional; conditions: time 24-48 hrs; procedure, shortened: as §1
[20] = system: HeLa; experiment: Induction of cell cycle arrest in human HeLa cells assessed as accumulation of cells at G0/G1 phase at 5 uM incubated for 48 hrs by 7-AAD staining based flow cytometry analysis (reference value: 65%); assay type: functional; procedure, shortened: as §5
[21] = system: A704; experiment: Antiproliferative activity against human A704 cells assessed as reduction in cell growth at 4 to 16 uM incubated for 48 to 72 hrs in presence of extrusion-pump inhibitor, SS26 by CellTox based fluorescence analysis; assay type: functional; conditions: dose 4-16 µM, time 48-72 hrs; procedure, shortened: as §4
[22] = Antiproliferative against human breast cancer cells assessed as reduction in cell growth incubated for 24 to 48 hrs by XTT assay; assay type: functional, Panel breast (Carcinoma cell lines); conditions: Breast carcinoma cell, time 24-48 hrs; procedure, shortened: as §2
[23] = system: NCI-H522; experiment: Antiproliferative activity against human NCI-H522 cells assessed as reduction in cell growth at […] measured after 24 to 48 hrs by XTT assay; assay type: functional; conditions: time 24-48 hrs, read-out: GI; procedure, shortened: as §2
[24] = Antiproliferative against human melanoma cells assessed as reduction in cell growth incubated for 24 to 48 hrs by XTT assay; assay type: functional; conditions: Panel melanoma (Carcinoma cell lines), time 24-48 hrs; for CC50: read-out: LC50 (the source's name); procedure, shortened: as §2
[25] = system: Panel NCI-60 (60 carcinoma cell lines); experiment: Antiproliferative against human NCI-60 cells assessed as reduction in cell growth incubated for 24 to 48 hrs by XTT assay; assay type: functional; conditions: time 24-48 hrs; procedure, shortened: as §2
[26] = system: HeLa; experiment: Induction of cell cycle arrest in human HeLa cells assessed as accumulation of cells at G2/M phase at 5 uM incubated for 48 hrs by 7-AAD staining based flow cytometry analysis (reference value: 30%); assay type: functional; procedure, shortened: as §5
[27] = system: A498; experiment: Antiproliferative activity against human A498 cells assessed as reduction in cell growth at 4 to 16 uM incubated for 72 hrs in presence of extrusion-pump inhibitor, SS26 by CellTox based fluorescence analysis; assay type: functional; conditions: dose 4-16 µM; procedure, shortened: as §4
[28] = species on record: Sus scrofa; experiment: Inhibition of pig tubulin polymerization measuring every 20 sec for 30 mins by fluorescence based analysis
[29] = Antiproliferative against human prostate cancer cells assessed as reduction in cell growth incubated for 24 to 48 hrs by XTT assay; assay type: functional; conditions: Panel prostate (Carcinoma cell lines), time 24-48 hrs; procedure, shortened: as §2
[30] = system: HeLa; experiment: Induction of cell cycle arrest in human HeLa cells assessed as accumulation of cells at S phase at 5 uM incubated for 24 hrs by 7-AAD staining based flow cytometry analysis (reference value: 5%); assay type: functional; procedure, shortened: as §5
[31] = system: HeLa; experiment: Induction of cell cycle arrest in human HeLa cells assessed as accumulation of cells at G0/G1 phase at 10 uM incubated for 24 hrs by 7-AAD staining based flow cytometry analysis (reference value: 65%); assay type: functional; procedure, shortened: as §5
[32] = system: HeLa; experiment: Induction of cell cycle arrest in human HeLa cells assessed as accumulation of cells at G0/G1 phase at 5 uM incubated for 24 hrs by 7-AAD staining based flow cytometry analysis (reference value: 65%); assay type: functional; procedure, shortened: as §5
[33] = system: HeLa; experiment: Induction of cell cycle arrest in human HeLa cells assessed as accumulation of cells at G2/M phase at 10 uM incubated for 48 hrs by 7-AAD staining based flow cytometry analysis (reference value: 30%); assay type: functional; procedure, shortened: as §5
[34] = system: A549; experiment: Antiproliferative activity against human A549 cells assessed as reduction in cell growth at 4 to 16 uM incubated for 72 hrs in presence of extrusion-pump inhibitor, SS26 by CellTox based fluorescence analysis; assay type: functional; conditions: dose 4-16 µM; procedure, shortened: as §4
[35] = system: HeLa; experiment: Induction of cell cycle arrest in human HeLa cells assessed as accumulation of cells at S phase at 10 uM incubated for 48 hrs by 7-AAD staining based flow cytometry analysis (reference value: 5%); assay type: functional; procedure, shortened: as §5
[36] = Antiproliferative activity against human NSC lung cancer cells assessed as reduction in cell viability measured after 24 to 48 hrs by XTT assay; assay type: functional; conditions: Non-small cell lung cancer cell line, time 24-48 hrs; for CC50: read-out: LC50 (the source's name)
[37] = system: CCRF-CEM; experiment: Antiproliferative activity against human CCRF-CEM cells assessed as inhibition of cell growth at 10 uM measured after 24 to 48 hrs by XTT assay; assay type: functional; conditions: time 24-48 hrs, read-out: GI; procedure, shortened: as §2
[38] = read-out: LC50 (the source's name)

Compound: COc1ccc(/C=C(\C#N)n2nnc3ccccc32)cc1
- IC50 [1]: 0.2 µM

Compound: Cc1ccc(/C=C(\C#N)n2nnc3cc(F)c(F)cc32)cc1
- Activity [2]: >=90%
- Activity [3]: Active
- GI50 [4]: 1.47 µM
- TGI [4]: ≥ 6.08 µM
- CC50 [4, 38]: ≥ 33.8 µM
- GI50 [5]: 1.77 µM
- TGI [5]: 7.41 µM
- CC50 [5, 38]: ≥ 36.7 µM
- GI50 [6]: 0.391 µM
- TGI [6]: ≥ 0.871 µM
- CC50 [6]: > 100 µM
- Activity [7]: Active
- Activity [8]: Active
- GI50 [9]: 1.48 µM
- TGI [9]: 2.94 µM
- CC50 [9]: ≥ 5.83 µM
- Activity [10]: 10%
- Activity [11]: 66%
- Activity [12]: Active
- fold change (FC) [13]: 3
- GI50 [14]: 0.421 µM
- TGI [14]: 1.53 µM
- CC50 [14, 38]: ≥ 5.8 µM
- IC50 [15]: 3.2 µM
- Activity [16]: 14%
- Activity [17]: 54%
- Activity [18]: 9%
- Activity [19]: >=90%
- Activity [20]: 41%
- Activity [21]: Active
- GI50 [22]: 1.16 µM
- LC50 [22]: > 100 µM
- TGI [22]: ≥ 5.39 µM
- inhibition of growth [23]: 93%
- GI50 [24]: 0.36 µM
- TGI [24]: ≥ 100 µM
- CC50 [24]: ≥ 7.67 µM
- GI50 [25]: ≤ 0.1 µM
- TGI [25]: ≤ 1 µM
- CC50 [25, 38]: ≤ 1 µM
- Activity [26]: 50%
- Activity [27]: Active
- inhibition [28]: Active
- GI50 [29]: 3.32 µM
- TGI [29]: 15.6 µM
- CC50 [29, 38]: 66.2 µM
- Activity [30]: 7%
- Activity [31]: 20%
- Activity [32]: 39%
- Activity [33]: 87%
- Activity [34]: Active
- Activity [35]: 3%
- GI50 [36]: 0.291 µM
- TGI [36]: 1.12 µM
- CC50 [36]: ≥ 6.78 µM

Compound: N#C/C(=C\c1cccc2cnccc12)n1nnc2ccccc21
- GI50 [6]: 0.253 µM
- TGI [6]: ≥ 24.3 µM
- CC50 [6]: > 100 µM
- GI50 [9]: 0.184 µM
- TGI [9]: ≥ 3.61 µM
- CC50 [9]: > 100 µM
- GI50 [22]: 0.557 µM
- LC50 [22]: > 100 µM
- TGI [22]: ≥ 2.84 µM
- GI50 [24]: 2.04 µM
- TGI [24]: > 100 µM
- CC50 [24]: > 100 µM
- GI50 [36]: 0.532 µM
- TGI [36]: ≥ 5.13 µM
- CC50 [36]: > 100 µM
- inhibition of growth at 10 µM [37]: 100%
